According to ChEMBL document CHEMBL1127787, “1,2,3-Triazole-[2',5'-bis-O-(tert-butyldimethylsilyl)-beta-D- ribofuranosyl]-3'-spiro-5"-(4"-amino-1",2"-oxathiole 2",2"-dioxide) (TSAO) analogues: synthesis and anti-HIV-1 activity” (J Med Chem, 1994):

Experiments:
CCRF-CEM [1] = test: Tested for the inhibitory activity of virus induced giant cell formation in HIV-1 infected CEM cells; type: functional, cell-based; conditions: Homo sapiens
CCRF-CEM [2] = test: Tested for the inhibitory activity of virus induced giant cell formation in HIV-2 infected CEM cells; type: functional, cell-based; conditions: Homo sapiens
MT4 [3] = test: Tested for the inhibitory activity of HIV-1 infected MT-4 cells; type: functional, cell-based; conditions: Homo sapiens
In short: (§1)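 MT-4 cells (5 × 10^5/mL) grown in RPMI-1640 with 10% FCS, 2 mM L-glutamine and 0.075% NaHCO3. Infected with HIV-1 or HIV-2 at 100 CCID50/mL and mixed with compound dilutions (100 to 0.006 µg/mL). After 5 days viable cells were counted by trypan blue staining. EC50 is the concentration that reduces viable-cell loss in infected cultures by 50%.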

MT4 [4] = test: Tested for the inhibitory activity of HIV-2 infected MT-4 cells; type: functional, cell-based; conditions: Homo sapiens; in short: as §1
MT4 [5] = test: Tested for the cytotoxic concentration required to reduce the number of viable mock infected MT-4 cells; type: functional; conditions: Homo sapiens
In short: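 Mock-infected MT-4 cells (5 × 10^5/mL) in RPMI-1640 with 10% FCS were exposed to compound dilutions (100 to 0.006 µg/mL). Viable cells were counted by trypan blue at day 5; about 150-200 cells were counted in controls. CC50 is the concentration that reduces viable cell number by 50%.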

MT4 [6] = test: Tested for the ratio between CC50 (MT-4) to EC50 (MT-4); type: functional, Homo sapiens

| EC50 (CCRF-CEM [1]) [µM] | EC50 (CCRF-CEM [2]) [µM] | Structure (SMILES) | EC50 (MT4 [3]) [µM] | EC50 (MT4 [4]) [µM] | CC50 (MT4 [5]) [µM] | Ratio (MT4 [6]) |
| --- | --- | --- | --- | --- | --- | --- |
| 0.9 | > 7 | CC(C)(C)[Si](C)(C)OC[C@H]1O[C@@H](n2cc(C(N)=O)nn2)[C@H](O[Si](C)(C)C(C)(C)C)[C@]12OS(=O)(=O)C=C2N | 1.2 | > 7 | 15 | 12.5 |
| 1.2 | > 7 | CN(C)C(=O)c1cn([C@@H]2O[C@H](CO[Si](C)(C)C(C)(C)C)[C@@]3(OS(=O)(=O)C=C3N)[C@H]2O[Si](C)(C)C(C)(C)C)nn1 | 0.42 | > 7 | 12 | 28.1 |
| 0.14 | > 7 | CC(C)(C)[Si](C)(C)OC[C@H]1O[C@@H](n2nncc2C(N)=O)[C@H](O[Si](C)(C)C(C)(C)C)[C@]12OS(=O)(=O)C=C2N | 0.52 | > 7 | 15 | 28.1 |
| 3.9 | > 35 | CCCc1cnnn1[C@@H]1O[C@H](CO[Si](C)(C)C(C)(C)C)[C@@]2(OS(=O)(=O)C=C2N)[C@H]1O[Si](C)(C)C(C)(C)C | 3.13 | > 350 | > 175 | >56 |
| > 150 | > 150 | CCOC(OCC)c1cn([C@@H]2O[C@H](CO[Si](C)(C)C(C)(C)C)[C@@]3(OS(=O)(=O)C=C3N)[C@H]2O[Si](C)(C)C(C)(C)C)nn1 | 73 | > 150 | > 150 | >2.1 |
| 1.3 | > 165 | CCOC(=O)c1cnnn1[C@@H]1O[C@H](CO[Si](C)(C)C(C)(C)C)[C@@]2(OS(=O)(=O)C=C2N)[C@H]1O[Si](C)(C)C(C)(C)C | 3.2 | > 165 | > 165 | >51 |
| 0.13 | > 40 | COC(=O)c1cnnn1[C@@H]1O[C@H](CO[Si](C)(C)C(C)(C)C)[C@@]2(OS(=O)(=O)C=C2N)[C@H]1O[Si](C)(C)C(C)(C)C | 0.9 | > 150 | 128 | 142 |
| 3.4 | > 7.5 | CC(C)(C)[Si](C)(C)OC[C@H]1O[C@@H](n2ccnn2)[C@H](O[Si](C)(C)C(C)(C)C)[C@]12OS(=O)(=O)C=C2N | 3.8 | > 7.5 | 15 | 4.1 |
| > 1.3 | > 6 | CC(C)(C)[Si](C)(C)OC[C@H]1O[C@@H](n2nncc2CBr)[C@H](O[Si](C)(C)C(C)(C)C)[C@]12OS(=O)(=O)C=C2N | ≥ 6 | > 6 | 13 | <2.1 |
| 0.18 | > 40 | COC(=O)c1cn([C@@H]2O[C@H](CO[Si](C)(C)C(C)(C)C)[C@@]3(OS(=O)(=O)C=C3N)[C@H]2O[Si](C)(C)C(C)(C)C)nn1 | 0.6 | > 150 | ≥ 150 | >=249 |
| 2.8 | > 2.6 | CC(C)(C)[Si](C)(C)OC[C@H]1O[C@@H](n2cc([Si](C)(C)C)nn2)[C@H](O[Si](C)(C)C(C)(C)C)[C@]12OS(=O)(=O)C=C2N | ≥ 6.6 | > 6.6 | 9.5 | <=1.44 |
| > 150 | > 150 | CCOC(OCC)c1cnnn1[C@@H]1O[C@H](CO[Si](C)(C)C(C)(C)C)[C@@]2(OS(=O)(=O)C=C2N)[C@H]1O[Si](C)(C)C(C)(C)C | > 40 | > 40 | > 150 | ><1 |
| 1.5 | > 35 | CCCCc1cnnn1[C@@H]1O[C@H](CO[Si](C)(C)C(C)(C)C)[C@@]2(OS(=O)(=O)C=C2N)[C@H]1O[Si](C)(C)C(C)(C)C | 1.58 | > 170 | ≥ 170 | >=115 |
| – | – | Cc1cn([C@H]2C[C@H](N=[N+]=[N-])[C@@H](CO)O2)c(=O)[nH]c1=O [ZIDOVUDINE] | – | – | 6 | 3000 |
| 1.4 | > 6.9 | Cc1cn([C@@H]2O[C@H](CO[Si](C)(C)C(C)(C)C)[C@@]3(OS(=O)(=O)C=C3N)[C@H]2O[Si](C)(C)C(C)(C)C)nn1 | 2.8 | > 35 | 23 | 8.4 |
| 0.66 | > 33 | CC(C)(C)[Si](C)(C)OC[C@H]1O[C@@H](n2cc(CCCCl)nn2)[C@H](O[Si](C)(C)C(C)(C)C)[C@]12OS(=O)(=O)C=C2N | 0.58 | > 170 | 53 | 91.4 |
| 2.3 | > 70 | COCc1cn([C@@H]2O[C@H](CO[Si](C)(C)C(C)(C)C)[C@@]3(OS(=O)(=O)C=C3N)[C@H]2O[Si](C)(C)C(C)(C)C)nn1 | 27 | > 35 | 73 | 2.44 |
| 1.1 | > 70 | CC(=O)c1cnnn1[C@@H]1O[C@H](CO[Si](C)(C)C(C)(C)C)[C@@]2(OS(=O)(=O)C=C2N)[C@H]1O[Si](C)(C)C(C)(C)C | 2.3 | > 35 | 69 | 30 |
| 1.5 | > 7 | CCCCc1cn([C@@H]2O[C@H](CO[Si](C)(C)C(C)(C)C)[C@@]3(OS(=O)(=O)C=C3N)[C@H]2O[Si](C)(C)C(C)(C)C)nn1 | 2.6 | > 170 | 107 | 41 |
| 1.1 | > 35 | CC(=O)c1cn([C@@H]2O[C@H](CO[Si](C)(C)C(C)(C)C)[C@@]3(OS(=O)(=O)C=C3N)[C@H]2O[Si](C)(C)C(C)(C)C)nn1 | 1.5 | > 7 | 13 | 8.6 |
| 0.08 | > 7 | CNC(=O)c1cnnn1[C@@H]1O[C@H](CO[Si](C)(C)C(C)(C)C)[C@@]2(OS(=O)(=O)C=C2N)[C@H]1O[Si](C)(C)C(C)(C)C | 0.16 | > 7 | 27 | 171 |
| 1.6 | > 60 | CCOC(=O)c1nnn([C@@H]2O[C@H](CO[Si](C)(C)C(C)(C)C)[C@@]3(OS(=O)(=O)C=C3N)[C@H]2O[Si](C)(C)C(C)(C)C)c1C(=O)OCC | 3.8 | > 30 | 55 | 14.5 |
| 1.2 | > 7 | CNC(=O)c1cn([C@@H]2O[C@H](CO[Si](C)(C)C(C)(C)C)[C@@]3(OS(=O)(=O)C=C3N)[C@H]2O[Si](C)(C)C(C)(C)C)nn1 | 0.41 | > 7 | 12 | 28.8 |

| Structure (SMILES) | EC50 (CCRF-CEM [1]) [µM] | EC50 (CCRF-CEM [2]) [µM] | EC50 (MT4 [3]) [µM] | EC50 (MT4 [4]) [µM] | CC50 (MT4 [5]) [µM] | Ratio (MT4 [6]) |
| --- | --- | --- | --- | --- | --- | --- |
| Cc1ccnc2c1NC(=O)c1cccnc1N2C1CC1 [NEVIRAPINE] | 0.11 | > 80 | 0.12 | > 80 | > 80 | >625 |
| Cc1cn([C@@H]2O[C@H](CO[Si](C)(C)C(C)(C)C)C3(OS(=O)(=O)C=C3N)[C@H]2O[Si](C)(C)C(C)(C)C)c(=O)[nH]c1=O (some centres undefined) | 0.06 | > 20 | – | > 20 | 14 | – |
